IDH1 mut inh – inhibitors of IDH1 R132H reductase, primary screen, biochemical, plate reader, single point; Isocitrate dehydrogenase [NADP] cytoplasmic (Homo sapiens), O75874; diaphorase/resazurin fluorescence, 60 min; inhibition, % at 10 µM; hit rate 0.18% among 70,000; AID 624101, 2012; in the data active = inhibition above about 34%; inconclusive = no clear call, values can overlap the other calls; inactive = below about 11%;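 also: 0% = DMSO and 100% = no enzyme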
Target sequence (O75874 whole entry R132H): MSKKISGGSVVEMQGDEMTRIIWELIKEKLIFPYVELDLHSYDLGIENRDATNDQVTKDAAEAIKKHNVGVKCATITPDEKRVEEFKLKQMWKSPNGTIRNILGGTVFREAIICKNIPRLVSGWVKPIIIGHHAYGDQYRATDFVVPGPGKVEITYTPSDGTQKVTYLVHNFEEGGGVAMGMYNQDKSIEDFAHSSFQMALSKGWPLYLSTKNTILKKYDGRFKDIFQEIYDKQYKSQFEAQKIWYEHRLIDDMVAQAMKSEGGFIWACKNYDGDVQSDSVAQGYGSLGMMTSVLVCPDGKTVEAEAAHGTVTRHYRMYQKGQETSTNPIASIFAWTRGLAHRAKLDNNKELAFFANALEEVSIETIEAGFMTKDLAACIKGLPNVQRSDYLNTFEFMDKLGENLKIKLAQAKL
GASC1 inh – inhibitors of GASC-1 (KDM4C) histone demethylase, primary screen, biochemical, single concentration HTS; AID 720574, 2013; GST-KDM4C 2-372, H3K9me3 peptide, LANCE TR-FRET; inhibition, % at 12.5 µM; hit rate 0.15% among 96,000; Lysine-specific demethylase 4C (Homo sapiens), Q9H3R0;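 active = mean replicate inhibition above about 25%, with at least 55% of replicates also reaching it, limit read from the data, passing the limit was not always enough; inconclusive = only one of those two conditions met; inactive = neither condition met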
Target sequence (Q9H3R0 2-372 limits assumed): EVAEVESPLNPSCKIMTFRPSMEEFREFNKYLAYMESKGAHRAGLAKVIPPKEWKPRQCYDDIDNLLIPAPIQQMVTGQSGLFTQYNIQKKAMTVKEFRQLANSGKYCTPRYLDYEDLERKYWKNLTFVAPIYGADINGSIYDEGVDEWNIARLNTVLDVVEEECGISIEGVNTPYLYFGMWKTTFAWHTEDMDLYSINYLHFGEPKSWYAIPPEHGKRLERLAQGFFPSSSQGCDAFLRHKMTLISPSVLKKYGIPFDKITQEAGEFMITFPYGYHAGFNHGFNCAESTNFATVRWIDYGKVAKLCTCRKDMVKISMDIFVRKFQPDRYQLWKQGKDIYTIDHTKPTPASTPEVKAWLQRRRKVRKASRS
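reagent = H3K9me3 peptide substrate, Fe(II), 2-oxoglutarate | system = GST-tagged GASC-1 (JMJD2C) catalytic fragment, aa 2-372 | amount = enzyme final amount 10 nM | read-out = Fall in 671/618 emission ratio as inhibition | medium = HEPES buffer, pH 7.5, plus ascorbate | schedule = 30 min reaction, 60 min detection, RT | measured by = LANCE TR-FRET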
T cruzi growth-1 – T. cruzi intracellular proliferation inhibitors, primary screen, cell-based, beta-gal Tulahuen parasites, NIH3T3 host, luminescence. T. cruzi beta-gal in NIH3T3, GalScreen luminescence, 90 h. inhibition, % at 8.34 µM. hit rate 5.9% among 77,000. AID 624255, 2012;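 active = mean inhibition above about 93%, with at least 55% of replicates each passing it, limit read from the data, passing the limit was not always enough; inconclusive = only one of those two conditions holds; inactive = neither condition holds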
T cruzi growth-2 – T. cruzi intracellular proliferation inhibitors, confirmation, cell-based, NIH3T3 host, beta-gal parasite, luminescence, cherry-pick; T. cruzi beta-gal in NIH3T3, GalScreen luminescence, 90 h; shares compounds with T cruzi growth-1; hit rate 72% among 5,600; inhibition, % at 8.35 µM;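 active = mean replicate inhibition above about 95% and at least 55% of replicates individually reaching it, limit read from the data; inconclusive = only one of the two criteria is met; inactive = neither criterion is met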
T cruzi growth-3 – inhibitors of intracellular T. cruzi replication, confirmation, NIH3T3 host cells, beta-gal parasites, cherry-pick, set 2. AID 651740, 2012. shares compounds with T cruzi growth-1. inhibition, % at 2.09 µM. T. cruzi beta-gal in NIH3T3, GalScreen luminescence, 90 h. hit rate 21% among 5,600;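 active = mean inhibition above about 95%, with at least 55% of replicates also reaching it, limit read from the data; inconclusive = meets just one of the two conditions; inactive = meets neither condition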;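 also: plate controls were neutral control median for no effect and positive control median for full effect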
NIH3T3 tox – cytotoxicity in mouse NIH/3T3 fibroblasts, confirmation, cytotoxicity control for T. cruzi proliferation inhibitor project, cell-based, cherry-pick, single point | shares compounds with T cruzi growth-1 | NIH/3T3 viability, CellTiter-Glo ATP luminescence, 90 h | cytotoxicity (signal decrease), % at 8.35 µM | hit rate 14% among 5,600;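 active = mean signal decrease across replicates above about 35% based on untreated-well scatter, with enough replicates individually passing, limit read from the data; inconclusive = no rule stated though some were filed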;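 also: 0% = median of neutral control wells and 100% = median of positive control wells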
3T3 cytotox 2 – NIH/3T3 fibroblast cytotoxicity, confirmation, cytotoxicity control, cell-based, cherry-pick, single point, set 2; shares compounds with T cruzi growth-1; NIH/3T3 viability, CellTiter-Glo ATP luminescence, 90 h; inhibition, % at 24.9 µM; hit rate 56% among 5,600; AID 651744, 2012;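 active = mean loss of cell viability signal at or above a set limit, and enough replicates individually reaching it; inconclusive = meets only the mean limit or only the replicate share; inactive = meets neither condition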;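 also: 0% = median of neutral control wells and 100% = median of positive control wells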
* hit, by the source's call; u = inconclusive; x = not tested or not shown; + = active, no number; ! = a repeat was not active. This is one part of a sample in which hits are shown more often than they occur.

SMILES | IDH1 mut inh | GASC1 inh | T cruzi growth-1 | T cruzi growth-2 | T cruzi growth-3 | NIH3T3 tox | 3T3 cytotox 2
CNC(=O)CN(c1cccc(Cl)c1Cl)S(=O)(=O)c1ccc(C)cc1 | -0.3 | x | x | x | x | x | x
C[C@@H]1CN([C@@H](C)CO)C(=O)Cc2cc(NS(C)(=O)=O)ccc2O[C@@H]1CN(C)Cc1ccc(-c2ccccc2)cc1 | -0.1 | -1.4 | 14.8 | x | x | x | x
Cc1ccc(S(=O)(=O)N(C)C[C@H]2Oc3ncc(C#CCC(C)C)cc3C(=O)N([C@H](C)CO)C[C@@H]2C)cc1 | -3.5 | -3.0 | 109.7* | u | 51.7 | 4.4 | 33.1*
C[C@@H]1CCCCO[C@H](CN(C)Cc2ccc(Cl)c(Cl)c2)[C@@H](C)CN([C@@H](C)CO)C(=O)c2cc(NC(=O)CCC(F)(F)F)ccc2O1 | -0.1 | 0.7 | 98.2* | u | 113.7* | -15.0 | 105.9*
O=C(C[C@H]1C[C@@H]2c3cc(NC(=O)CC4CC4)ccc3O[C@@H]2[C@@H](CO)O1)NCC(F)(F)F | -0.6 | 3.7 | 26.4 | x | x | x | x
C[C@H]1CN([C@@H](C)CO)S(=O)(=O)c2ccc(-c3ccncc3)cc2O[C@H]1CN(C)C(=O)c1cccc(F)c1 | 1.2 | 6.6 | 105.5* | 102.0*! | 75.7 | 4.9 | 18.9
C[C@H]1CN([C@@H](C)CO)C(=O)Cc2cc(NC(=O)CCC(F)(F)F)ccc2O[C@H]1CN(C)Cc1ccccc1 | -0.8 | 3.0 | 30.5 | x | x | x | x
CCCC#Cc1ccc2c(c1)O[C@@H](CN(C)C(=O)Nc1ccc(OC)cc1)[C@@H](C)CN([C@H](C)CO)S2(=O)=O | x | -0.6 | 104.5* | 111.9* | 49.8 | 1.3 | 31.2
CC(C)CC#Cc1cnc2c(c1)C(=O)N([C@@H](C)CO)C[C@@H](C)[C@H](CN(C)Cc1ccccc1F)O2 | -3.1 | 1.5 | 119.5* | 108.0* | 74.8 | 5.7 | 103.1*
COc1cccc(S(=O)(=O)N2CC[C@@H]3[C@H](CO)Nc4ccc(C#Cc5cccnc5)cc4[C@@H]32)c1 | x | -1.2 | 110.1* | 107.7* | 70.7 | 28.7 | 22.2
Cn1cnc(S(=O)(=O)N[C@@H]2C=C[C@H](CC(=O)NCC3CCCCC3)O[C@@H]2CO)c1 | 0.0 | -2.2 | x | x | x | x | x
Cn1cnc(S(=O)(=O)N[C@@H]2C=C[C@H](CC(=O)Nc3ccccc3)O[C@@H]2CO)c1 | 0.1 | -1.8 | x | x | x | x | x
C[C@H](O)C#Cc1ccc([C@H]2[C@@H](CO)N3CCCCN(S(=O)(=O)c4ccccc4)C[C@H]23)cc1 | x | 0.3 | 19.3 | x | x | x | x
CC=Cc1ccc2n(c1=O)C[C@H]1[C@H](CO)[C@@H](C(=O)NCC(F)(F)F)N(C(=O)c3cccnc3)[C@@H]21 (mixture of isomers) | x | -0.6 | + | 87.3 | 23.6 | 13.3 | 3.9
C[C@H]1CN([C@@H](C)CO)C(=O)Cc2cc(NC(=O)Cc3ccccc3)ccc2O[C@H]1CN(C)Cc1ccc2c(c1)OCO2 | 0.1 | -0.2 | 18.8 | x | x | x | x
CC(C)C#Cc1ccc([C@H]2[C@@H](C#N)N(C(=O)c3ccccn3)[C@H]2CO)cc1 | x | 0.9 | u | 99.8* | 103.1* | 9.1 | 12.4
Cn1cnc(S(=O)(=O)N2CCCCN3[C@H](CO)[C@H](c4ccc(-c5ccccc5)cc4)[C@H]3C2)c1 | x | -0.5 | u | 25.8 | 9.0 | 3.4 | 30.0*
C[C@@H]1CCCCO[C@@H](CN(C)Cc2ccc(C(F)(F)F)cc2)[C@@H](C)CN([C@@H](C)CO)C(=O)c2cc(NS(=O)(=O)c3ccc(Cl)cc3)ccc2O1 | x | -0.8 | 97.1* | 87.3 | 112.6* | 27.7 | 102.5*
O=C(Nc1ccccc1F)N1CCCCN2[C@H](CO)[C@H](c3ccc(C#Cc4cccnc4)cc3)[C@H]2C1 | x | -0.7 | 100.8* | 108.9* | 64.1 | 26.8 | 69.5*
C[C@@H]1CN([C@H](C)CO)C(=O)c2cc(C#CC3(O)CCCC3)cnc2O[C@@H]1CN(C)C(=O)C1CCOCC1 | x | 2.5 | x | x | x | x | x
C[C@@H]1CCCCO[C@@H](CN(C)S(=O)(=O)c2cn(C)cn2)[C@@H](C)CN([C@H](C)CO)C(=O)c2cc(NC(=O)CCCN(C)C)ccc2O1 | x | 2.9 | -27.8 | x | x | x | x
O=C(Nc1ccc(Cl)c(Cl)c1)N[C@@H]1CC[C@@H](CCn2cc(C3CC3)nn2)O[C@H]1CO | -0.4 | -0.5 | x | x | x | x | x
C[C@@H]1CN([C@@H](C)CO)C(=O)Cc2cc(N(C)C)ccc2O[C@H]1CN(C)S(=O)(=O)c1cccs1 | -6.0 | 0.5 | 16.9 | x | x | x | x
CCCNC(=O)C[C@H]1CC[C@@H]2[C@H](COc3ccc(NC(=O)COC)cc3C(=O)N2C)O1 | x | -0.5 | 43.4 | x | x | x | x
COc1ccc(S(=O)(=O)N(C)C[C@H]2Oc3cc(C#CC4CC4)ccc3S(=O)(=O)N([C@@H](C)CO)C[C@@H]2C)cc1 | 1.2 | 0.6 | 102.4* | 96.5* | 90.8 | 52.8* | 67.3*
SMILES | IDH1 mut inh | GASC1 inh | T cruzi growth-1 | T cruzi growth-2 | T cruzi growth-3 | NIH3T3 tox | 3T3 cytotox 2
CC(C)CC#Cc1cnc2c(c1)C(=O)N([C@@H](C)CO)C[C@@H](C)[C@@H](CN(C)S(=O)(=O)c1ccccc1)O2 | -0.1 | -2.2 | 60.0 | x | x | x | x
Cc1cccc(CN(C)C[C@@H]2Oc3ncc(/C=C/c4ccccc4)cc3C(=O)N([C@H](C)CO)C[C@@H]2C)c1 | 0.4 | 1.5 | 86.4 | x | x | x | x
Cc1ccc([N+](=O)[O-])cc1NC(=O)CN(C)S(=O)(=O)c1ccc(Br)cc1 | -0.2 | x | x | x | x | x | x
CN(CC(=O)Nc1ccccc1Br)S(=O)(=O)c1ccc2ccccc2c1 | -0.1 | x | x | x | x | x | x
O=C(C1CC1)N1CC[C@H]2[C@H](CO)Nc3ccc(-c4cccc(F)c4)cc3[C@H]21 | x | -4.1 | 116.5* | 98.9* | 94.1 | 3.8 | 17.1
OC[C@@H]1Nc2ccc(C#Cc3ccccc3)cc2[C@@H]2[C@H]1CCN2Cc1nccs1 | x | -0.3 | x | x | x | x | x
COc1cc(CC2COC(c3ccc(O)c(OC)c3)C2COC2OC(CO)C(O)C(O)C2O)ccc1O (stereo not given) | 0.2 | x | x | x | x | x | x
C[C@H]1CCCCO[C@@H](CN(C)Cc2ccncc2)[C@@H](C)CN([C@@H](C)CO)C(=O)c2cc(NS(=O)(=O)c3ccc(Cl)cc3)ccc2O1 | x | 2.1 | 91.3 | x | x | x | x
C[C@@H](NC(=O)C[C@@H]1C=C[C@H](NC(=O)C2CCC2)[C@H](CO)O1)c1ccccc1 | 0.2 | -2.3 | -60.8 | x | x | x | x
C[C@@H]1CN([C@@H](C)CO)S(=O)(=O)c2ccc(C#CC3CCCC3)cc2O[C@H]1CN(C)Cc1cccnc1 | x | 0.6 | 93.3 | x | x | x | x

Assay outcomes deposited in PubChem BioAssay by Broad Institute.
